# Test results from ChEMBL document CHEMBL5620421, “2,6-Disubstituted 7-(naphthalen-2-ylmethyl)-7H-purines as a new class of potent antitubercular agents inhibiting DprE1” (Eur J Med Chem, 2023).
# The source made the active and inactive calls. No cut-off for these calls is given here.
# What was measured:
# [1] = system: Mycobacterium tuberculosis; experiment: Antitubercular activity against Mycobacterium tuberculosis CNCTC My 331/88 (H37Rv) assessed as inhibition of bacterial growth measured after 14 days of incubation by Sulas semisynthetic medium based assay; type: functional; conditions: 336 h, time 14 day
# In short: (§1)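 Micromethod MIC in Sula's semisynthetic medium. MIC is the lowest concentration inhibiting >99% of the mycobacterial population. Isoniazid was the standard drug.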
# [2] = system: Mycobacterium tuberculosis; experiment: Antitubercular activity against Mycobacterium tuberculosis CNCTC My 331/88 (H37Rv) assessed as inhibition of bacterial growth measured after 21 days of incubation by Sulas semisynthetic medium based assay; type: functional; conditions: 504 h, time 21 day; in short: as §1
# [3] = system: Mycobacterium avium; experiment: Antitubercular activity against Mycobacterium avium CNCTC My 330/88 assessed as inhibition of bacterial growth measured after 14 days of incubation by Sulas semisynthetic medium based assay; type: functional; conditions: CNCTC My 330/88, 336 h, time 14 day
# In short: (§2)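 M. avium was tested by the micromethod in Sula's semisynthetic medium. Compounds in DMSO at 1000 to 0.5 μmol/L. Incubation at 37 °C, read at 14 and 21 days. MIC is the lowest concentration giving >99% growth inhibition.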
# [4] = system: Mycobacterium avium; experiment: Antitubercular activity against Mycobacterium avium CNCTC My 330/88 assessed as inhibition of bacterial growth measured after 21 days of incubation by Sulas semisynthetic medium based assay; type: functional; conditions: CNCTC My 330/88, 504 h, time 21 day; in short: as §2
# [5] = system: Mycobacterium kansasii; experiment: Antitubercular activity against Mycobacterium kansasii CNCTC My 235/80 assessed as inhibition of bacterial growth measured after 7 days of incubation by Sulas semisynthetic medium based assay; type: functional; conditions: CNCTC My 235/80, 168 h, time 7 day
# In short: (§3)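 Micromethod in Sula's semisynthetic medium. MIC is the lowest concentration inhibiting >99% of the mycobacterial population. Isoniazid was the standard.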
# [6] = system: Mycobacterium kansasii; experiment: Antitubercular activity against Mycobacterium kansasii CNCTC My 235/80 assessed as inhibition of bacterial growth measured after 14 days of incubation by Sulas semisynthetic medium based assay; type: functional; conditions: CNCTC My 235/80, 336 h, time 14 day; in short: as §3
# [7] = system: Mycobacterium kansasii; experiment: Antitubercular activity against Mycobacterium kansasii CNCTC My 235/80 assessed as inhibition of bacterial growth measured after 21 days of incubation by Sulas semisynthetic medium based assay; type: functional; conditions: CNCTC My 235/80, 504 h, time 21 day; in short: as §3
# [8] = system: HepG2; experiment: Cytotoxicity against human HepG2 cells incubated for 24 hrs by MTT assay; type: functional, cell-based; conditions: HepG2, 24 h
# In short: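 HepG2 cells in DMEM with 10% FBS, seeded at 15 × 10³ cells/well and attached overnight. Exposed for 24 h to serial dilutions prepared from DMSO stocks, final DMSO ≤1%. Then given fresh medium with 0.5 mg/mL MTT for 1 h at 37 °C. Formazan dissolved in DMSO and read at 570 nm. IC50 from 4-parameter nonlinear regression; three independent experiments in triplicate, mean ± SD.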
# [9] = Selectivity index, ratio of IC50 for cytotoxicity against human HepG2 cells by MTT assay to MIC99 for antitubercular activity against Mycobacterium tuberculosis CNCTC My 331/88 (H37Rv) assessed as inhibition of bacterial growth measured after 14 days of incubation; type: functional; conditions: time 14 day
# In short: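 HepG2 cells, 15 × 10³/well, were attached overnight and exposed 24 h to serial dilutions (DMSO ≤1%). Read by MTT at 0.5 mg/mL for 1 h and 570 nm. IC50 from 4-parameter regression, three independent experiments in triplicate. SI is HepG2 IC50 divided by H37Rv MIC99.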
# [10] = system: Staphylococcus aureus; experiment: Antibacterial activity against Staphylococcus aureus C1947 assessed as inhibition of bacterial growth incubated for 24 to 48 hrs by microdilution broth method; type: functional, organism-based; conditions: time 24-48 hrs
# In short: (§4)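 Clinical isolates kept at –70 °C and subcultured twice on Mueller-Hinton agar, using the second subculture. Broth microdilution in Mueller-Hinton broth at pH 7.4 with two-fold serial compound dilutions and DMSO ≤1% final. Inoculum was 10 μL of a 1.5 × 10⁸ CFU/mL suspension. Incubated at 36 °C ± 1 °C and read at 24 h and 48 h. MIC taken as 95% growth inhibition.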
# [11] = system: Staphylococcus aureus; experiment: Antibacterial activity against methicilin-resistant Staphylococcus aureus C1923 assessed as inhibition of bacterial growth incubated for 24 to 48 hrs by microdilution broth method; type: functional, organism-based; conditions: time 24-48 hrs
# In short: (§5)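 Clinical isolates, stored at −70 °C, were passaged twice on Mueller-Hinton agar. Broth microdilution in Mueller-Hinton broth, pH 7.4, with twofold serial dilutions. DMSO was at most 1% final. Inoculum 1.5 × 10⁸ CFU/mL suspension. MIC is 95% growth inhibition, read after 24 and 48 h at 36 °C.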
# [12] = system: Staphylococcus epidermidis; experiment: Antibacterial activity against Staphylococcus epidermidis C1936 assessed as inhibition of bacterial growth incubated for 24 to 48 hrs by microdilution broth method; type: functional, organism-based; conditions: time 24-48 hrs; in short: as §4
# [13] = system: Enterococcus faecium; experiment: Antibacterial activity against vancomycin-resistant Enterococcus faecium assessed as inhibition of bacterial growth incubated for 24 to 48 hrs by microdilution broth method; type: functional, organism-based; conditions: time 24-48 hrs; in short: as §5
# [14] = system: Escherichia coli; experiment: Antibacterial activity against Escherichia coli A1235 assessed as inhibition of bacterial growth incubated for 24 to 48 hrs by microdilution broth method; type: functional, organism-based; conditions: time 24-48 hrs; in short: as §4
# [15] = system: Klebsiella pneumoniae; experiment: Antibacterial activity against ESBL negative Klebsiella pneumoniae C1950 assessed as inhibition of bacterial growth incubated for 24 to 48 hrs by microdilution broth method; type: functional, organism-based; conditions: time 24-48 hrs; in short: as §4
# [16] = system: Klebsiella pneumoniae; experiment: Antibacterial activity against ESBL positive Klebsiella pneumoniae C1914 assessed as inhibition of bacterial growth incubated for 24 to 48 hrs by microdilution broth method; type: functional, organism-based; conditions: time 24-48 hrs; in short: as §4
# [17] = system: Pseudomonas aeruginosa; experiment: Antibacterial activity against multidrug-resistant Pseudomonas aeruginosa A1245 assessed as inhibition of bacterial growth incubated for 24 to 48 hrs by microdilution broth method; type: functional, organism-based; conditions: time 24-48 hrs; in short: as §5
Structure (SMILES),MIC99 [1],MIC99 [2],MIC99 [3],MIC99 [4],MIC99 [5],MIC99 [6],MIC99 [7],IC50 [8],Selectivity Index [9],Activity [10],Activity [11],Activity [12],Activity [13],Activity [14],Activity [15],Activity [16],Activity [17]
CN(C)c1nc(N2CCOCC2)nc2ncn(Cc3ccc4ccccc4c3)c12,8 µM,16 µM,500 µM,500 µM,32 µM,64 µM,125 µM,55.9 µM,6.99,inactive,inactive,inactive,inactive,inactive,inactive,inactive,inactive
CC(C)c1ccc(Cn2cnc3nc(N4CCOCC4)[nH]c(=O)c32)cc1,16 µM,32 µM,> 500 µM,> 500 µM,> 500 µM,> 500 µM,> 500 µM,> 125 µM,>7.8,inactive,inactive,inactive,inactive,inactive,inactive,inactive,inactive
CCSc1nc(N2CCOCC2)nc2ncn(Cc3ccc4ccccc4c3)c12,4 µM,4 µM,> 500 µM,> 500 µM,32 µM,64 µM,125 µM,64.2 µM,16.1,inactive,inactive,inactive,inactive,inactive,inactive,inactive,inactive
CCCCNc1nc(N2CCOCC2)nc2ncn(Cc3ccc4ccccc4c3)c12,4 µM,4 µM,64 µM,125 µM,8 µM,8 µM,8 µM,30.8 µM,7.7,inactive,inactive,inactive,inactive,inactive,inactive,inactive,inactive
CCCNc1nc(N2CCOCC2)nc2ncn(Cc3ccc4ccccc4c3)c12,4 µM,4 µM,125 µM,125 µM,8 µM,8 µM,16 µM,40.5 µM,10.1,inactive,inactive,inactive,inactive,inactive,inactive,inactive,inactive
CCN(CC)c1nc2ncn(Cc3ccc4ccccc4c3)c2c(=O)[nH]1,> 500 µM,> 500 µM,> 500 µM,> 500 µM,> 500 µM,> 500 µM,> 500 µM,,,inactive,inactive,inactive,inactive,inactive,inactive,inactive,inactive
CCNc1nc(N2CCOCC2)nc2ncn(Cc3ccc4cc(F)ccc4c3)c12,4 µM,8 µM,> 500 µM,> 500 µM,16 µM,16 µM,16 µM,40.7 µM,10.18,inactive,inactive,inactive,inactive,inactive,inactive,inactive,inactive
CNc1nc(N2CCOCC2)nc2ncn(Cc3ccc4ccccc4c3)c12,4 µM,4 µM,> 500 µM,> 500 µM,8 µM,8 µM,8 µM,58.8 µM,14.7,inactive,inactive,inactive,inactive,inactive,inactive,inactive,inactive
